# EBV gp42 inh: Epstein-Barr virus gp42 inhibitors, primary screen, biochemical, uHTS, fluorescence polarization | Fluorescence polarization binding assay, mP read-out | Glycoprotein 42 (Epstein-Barr virus (strain AG876)), Q1HVG2 | AID 1085, 2008 | 220,000 compounds, 0.42% hits | inhibition, % (tested at 21.74 µM); in the data active = inhibition above about 50%
# Target sequence (Q1HVG2 whole entry, looked up): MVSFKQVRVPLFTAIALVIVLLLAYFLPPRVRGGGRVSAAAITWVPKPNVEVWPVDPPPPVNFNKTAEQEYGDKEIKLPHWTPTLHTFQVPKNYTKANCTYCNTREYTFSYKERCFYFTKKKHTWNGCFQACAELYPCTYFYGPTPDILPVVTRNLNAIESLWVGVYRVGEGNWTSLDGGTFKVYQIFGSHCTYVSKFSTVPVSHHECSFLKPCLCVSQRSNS
# RanGTP-Impb inh: inhibitors of RanGTP-importin-beta interaction, primary screen, biochemical, FRET, CFP-Ran, YFP-importin-beta, homogeneous | AID 2216, 2009 | inhibition, % (concentration not given with the values) | Ran GTPase (GTP-bound) - importin-beta complex | 300,000 compounds, 1.1% hits | cell-free CFP-Ran/YFP-importin-beta FRET ratio;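 active = more than half of the replicate wells show a fall in the fluorescence ratio signal beyond about 16%, limit read from the data, passing the limit was not always enough; inconclusive = exactly half of the replicate wells pass the set limit; inactive = fewer than half of replicates pass the limit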;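 also: 0% = DMSO wells and 100% = Ran loaded with GDP instead of GTP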
# LANA-H2B inh: blockers of LANA interaction with H2A/H2B – biochemical, FP readout, HTS, primary screen; Protein LANA1 (Human herpesvirus 8 type P (isolate GK18)), Q9QR71; cell-free LANA-H2A/H2B peptide, fluorescence polarization; inhibition, % (test concentration not listed); 320,000 compounds, 0.6% hits; AID 2629, 2010; in the data active = inhibition mostly above about 10%, no sharp cut-off; inactive = mostly below about 6.7%
# MEX-5 binding: MEX-5 zinc finger RNA-binding disruptors – biochemical, C. elegans, fluorescence polarization, MLPCN library, primary screen; Zinc finger protein mex-5 (Caenorhabditis elegans), Q9XUB2; MEX-5/FITC-TCR2 RNA binding; active compounds read low; activity score (negative = inhibition of binding), % at 10 µM; 300,000 compounds, 0.38% hits; AID 1832, 2009;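 active = inhibition past about -25% in most replicates, and total fluorescence under double the plate's negative control median, limit read from the data; inconclusive = replicates evenly split on the limit, or fluorescence at least double controls; inactive = too little inhibition in most replicates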;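 also: 0% = DMSO and -100% = 5 µM competing unlabeled TCR2 RNA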
# Target sequence (Q9XUB2 whole entry, looked up): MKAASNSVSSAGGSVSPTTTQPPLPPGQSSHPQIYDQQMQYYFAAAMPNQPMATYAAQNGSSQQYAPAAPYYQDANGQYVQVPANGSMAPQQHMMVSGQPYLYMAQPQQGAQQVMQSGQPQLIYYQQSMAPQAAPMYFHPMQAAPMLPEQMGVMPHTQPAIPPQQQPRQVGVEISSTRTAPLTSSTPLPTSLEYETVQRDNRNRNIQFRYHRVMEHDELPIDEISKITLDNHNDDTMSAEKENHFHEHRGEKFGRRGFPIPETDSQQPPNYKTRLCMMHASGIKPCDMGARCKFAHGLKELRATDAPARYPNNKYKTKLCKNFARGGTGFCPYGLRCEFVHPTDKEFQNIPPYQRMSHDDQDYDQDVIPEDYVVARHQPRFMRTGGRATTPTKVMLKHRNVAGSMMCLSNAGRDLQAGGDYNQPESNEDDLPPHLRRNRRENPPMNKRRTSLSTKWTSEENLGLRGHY
# Runt-CBFb FRET: inhibitors of RUNX1 Runt–CBFb binding, primary screen, biochemical, FRET, Cerulean-Runt, Venus-CBFb, uHTS. Runt-related transcription factor 1 (Homo sapiens) + Core-binding factor subunit beta …. 220,000 compounds, 0.46% hits. Cerulean-Runt/Venus-CBFb FRET ratio 530/480, 1 h. inhibition, % at 20 µM;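 active = inhibition over about 50% at 20 µM in the single-dose screen, limit read from the data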;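 also: 0% = DMSO wells and 100% = excess unlabeled CBFb competitor control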
#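 test system = Cerulean-Runt domain fusion protein, energy donor | probe or stimulus = Venus-CBFb binding partner, 100 nM | incubation = two 1 h room-temperature incubations shielded from light | detection = fluorescence energy transfer, 422 nm excitation, 530/480 nm emission | measure = loss of energy transfer signal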
# Runt-SMMHC FRET: inhibitors of RUNX1 Runt–CBFb-SMMHC binding, primary screen, biochemical, FRET, Cerulean-Runt, Venus-CBFb-SMMHC, uHTS. Cerulean-Runt/Venus-CBFb-SMMHC FRET ratio 530/480, 1 h. Runt-related transcription factor 1 (Homo sapiens) + Core-binding factor subunit beta …. inhibition, % at 20 µM. 220,000 compounds, 0.74% hits. AID 1434, 2008;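 active = mean inhibition across duplicate retests at 20 µM reaching about 50%, limit read from the data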;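 also: 0% = DMSO wells and 100% = wells with excess untagged CBFb-SMMHC; inhibitors lower the FRET ratio by blocking Runt binding to CBFb-SMMHC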
# Active calls of the source: *; ? = inconclusive; / = not tested or not shown; + = active, no number; ! = repeats disagree. Sampled rows, rich in hits. Any-hit rate of the full collection: about 2.4%.
SMILES,EBV gp42 inh,RanGTP-Impb inh,LANA-H2B inh,MEX-5 binding,Runt-CBFb FRET,Runt-SMMHC FRET
COC(=O)C1=CN(CCOC23CC4CC(CC(C4)C2)C3)C=C(C(=O)OC)C1c1ccsc1,-9.2,1.7,-8.4,1.4,13.7,33.5
CC(=O)c1c(N2CCN(c3cccc(Cl)c3)CC2)nc(=S)n(-c2ccccc2)c1C,-10.9,46.4*,1.8,-1.7,6.4,7.7
N#Cc1cc2c([nH]c1=O)CCCC2,-15.1,1.3,9.1*,-0.9,2.7,-2.4
Cc1cc(NCCCn2ccnc2)n2c(nc3ccccc32)c1C#N,-14.3,18.7*,-3.0,1.2,13.3,29.8
COc1ccc(C2=C/C(=C\c3cccc(OC(C)=O)c3)C(=O)O2)cc1,-4.8,42.7*,-2.9,-4.6,-36.2,38.7
COc1ccccc1CCNC(C)CCc1ccc(O)cc1 (stereo not drawn),/,?,-1.1,1.6,/,/
c1ccc(Cn2c(-c3cccs3)nc3nc4ccccc4nc32)cc1,3.1,?,/,-2.3,23.1,65.0*
Clc1ccc(-c2ccc(C=Nc3ccc(N4CCOCC4)cc3)o2)c(Cl)c1,13.6,-0.6,-1.8,0.9,-1.3,-2.2
CCOC(=O)C1C(=O)OC2(CCOC(C)(C)C2)C1C(=O)OCC (stereo not drawn),-3.4,/,29.1*,3.2,-0.7,0.6
N#Cc1cc2cc3c(cc2nc1NCCNC(=S)NCCCN1CCOCC1)OCO3,-2.9,1.7,-0.5,-2.5,102.7*,100.2*
COc1ccc(S(=O)(=O)N[C@@H](Cc2ccc(Cl)cc2)C(=O)N2CC[C@@]3(O)CCCC[C@H]3C2)cc1,-12.8,9.6,-4.2,0.7,-1.1,-3.5
C/C(=N\NC(=O)c1ccc(O)cc1O)c1cccnc1,/,-0.1,-6.0,0.7,/,/
Cc1cccc(/N=C/c2sc3ccccc3c2O)n1,-17.7,32.7*,-4.3,-0.6,-1.0,-1.3
COc1ccc2nc3oc(C(=O)NC4CCN(Cc5ccccc5)CC4)cc3cc2c1,-16.2,/,4.2,/,-2.0,-3.1
COc1ccc(Cn2c(O)c(C=Nc3ccccc3C(=O)O)c3ccccc3c2=O)cc1,5.4,5.7,-2.4,-1.0,2.5,3.0
C=CCn1c(SCC(=O)N2CC(C)OC(C)C2)nnc1-c1ccncc1 (stereo not drawn),/,/,-187.5,/,/,/
CCOc1ccc(N(CC(=O)NC2CCCCC2)C(=O)CNC(=O)c2ccco2)cc1,/,-0.9,26.1*,-1.9,/,/
CCOC(=O)C1=C(C)Nc2ccc(C)cc2S1,-15.9,?,3.4,2.4,0.6,4.4
Cc1ccc(CNC(=O)c2cc3c(=O)n4cccc(C)c4nc3n(CC3CCCO3)c2=N)cc1 (stereo not drawn),/,/,/,/,16.7,41.7
Cc1ccc(NC(=O)COc2cccc3ccccc23)c(O)c1,/,/,3.2,/,/,/
COC(=O)C1=C(C)N(C)C(C)=C(C(=O)OC)C1c1ccc(C(=O)OC)cc1,-5.1,-0.3,3.7,0.0,-1.0,2.1
Cc1cc(=O)oc(C)c1C(=O)NNC(=O)C1(C)CC1Br (stereo not drawn),3.6,-2.6,-7.8,-0.7,0.4,2.7
N#CC(C#N)=C1C=C2C=C(N3CCOCC3)CCC2CC1 (stereo not drawn),-78.9,-1.6,/,?,19.9,86.5*
CCOC(=O)C1=C(C)N=C2SC=C(C)N2C1c1ccc(OC)cc1 (stereo not drawn),-6.5,9.6,2.5,-2.4,23.1,60.0*
COc1cc(/C=C(\C#N)C(=O)NC2CCCCC2)ccc1OCc1ccc(C(=O)O)cc1,9.6,20.9*,3.0,1.8,0.9,1.8
SMILES,EBV gp42 inh,RanGTP-Impb inh,LANA-H2B inh,MEX-5 binding,Runt-CBFb FRET,Runt-SMMHC FRET
Cc1ccc(-c2nnn(CC(=O)N(CC(=O)NC3CCCCC3)c3cnc4ccccc4c3)n2)o1,/,?,2.4,0.0,/,/
CCn1c(SCc2ccc(C(=O)Nc3nccs3)cc2)nnc1-c1ccc(N)cc1,53.3*,1.7,-1.4,2.3,2.8,-2.8
CCCOC(=O)c1cccc(Nc2nc(-c3cccnc3)nc3ccccc23)c1,-10.9,2.9,-0.7,-0.6,-4.3,-3.5
CN1CCc2c(sc(NC(=O)c3cc(Cl)sc3Cl)c2C(N)=O)C1,/,147.1*,0.6,0.1,/,/
COc1ccc(Nc2nc3ccc(C)cc3cc2C#N)c(OC)c1,-24.9,-5.0,2.0,-4.1,-1.5,-23.3
CCOC(=O)CN1C(=O)C(C)(C)Oc2ccc(C(=O)NC(C)(C)CC)cc21,-6.9,0.1,-6.2,4.2,-2.6,-3.2
COCc1c(C(=O)OCC(=O)N2CCCC2=O)oc2ccccc12,/,/,-4.7,/,/,/
O=C(COc1cc(=O)n2c(n1)SCCC2)c1ccccc1,-13.7,2.2,1.2,0.1,0.2,1.4
O=C(O)CCN1C(=O)C2C3CC(C2C1=O)C1C(c2ccccc2)c2sc(=O)n(-c4ccccc4)c2SC31 (stereo not drawn),-3.5,8.6,1.3,-0.1,4.1,0.4
CCCSc1ccc(-c2nn(-c3ccccc3)cc2/C=C(/C#N)C(=O)N2CCOCC2)cc1,-14.8,-1.3,0.5,2.6,-14.0,-8.7
COc1ccccc1NC1=CC(=O)CC(c2ccccc2)C1 (stereo not drawn),7.8,55.3*,4.1,0.1,2.4,6.2
Cc1cc(-c2ccc3c(c2)COc2c4ccccc4nn2-3)on1,/,2.6,6.1,-4.3,/,/
CC(=O)Nc1ccc(S(=O)(=O)NC2=C(N3CCN(Cc4ccccc4)CC3)C(=O)c3ccccc3C2=O)cc1,-7.1,0.2,+,3.1,1.5,1.3
Cc1ccc(C2=NN=C(NC(=O)CSc3nncn3C)SC2)cc1,-12.3,-1.4,7.8,-3.4,48.8,61.0*
CN1CCN(C(CNC(=O)c2ccc(Br)o2)c2ccc(F)cc2)CC1 (stereo not drawn),/,-1.3,-0.9,-0.2,/,/
Cc1c(N=C2SCC(=O)N2/N=C/c2ccccc2)c(=O)n(-c2ccccc2)n1C,-6.4,0.1,0.0,2.0,0.1,0.5
COc1ccc(C(=O)Nc2nc3cc(OC)c(OC)cc3c(=O)[nH]2)cc1,10.6,/,-2.9,/,0.1,1.4

# Bioassay records from PubChem.
